From ChEMBL document CHEMBL3352149, “Promiscuity and selectivity in covalent enzyme inhibition: a systematic study of electrophilic fragments” (J Med Chem, 2014)

Tests used:
Escherichia coli [1] = assay: Inhibition of wild-type Escherichia coli MurD compound preincubated for 10 mins before substrate addition at 25 uM measured after 15 mins by LC-MS method
Method in brief: (§1)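 E. coli wild-type enzyme (4 nM) was preincubated with 25 μM compound for 10 min at 37 °C. Enzymatically generated nucleotide-sugar substrate (~200 μM) plus ATP (~200 μM), or NADPH 200 μM for MurB, was added for 10 min. Reactions were started with amino-acid cosubstrate (MurC–F) or EP-UNAG (MurB), run 15 min at 37 °C, and quenched with formic acid. Product was measured by negative-ESI LC-MS EIC peak area. MgCl2: MurC 10, MurD/E 2, MurF 5 mM; MurB had 5 mM KCl. All in 50 mM NH4HCO3, 0.07% BSA, 1% DMSO; triplicate.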

[2] = molecular target: Genome polyprotein (dengue virus type 2) (UniProt P12823); assay: Inhibition of Dengue virus serotype 2 NS2B-NS3 protease at 50 uM
[3] = molecular target: Genome polyprotein (West Nile virus) (UniProt P06935); assay: Inhibition of West Nile virus NS2B-NS3 protease at 50 uM
Chain of Genome polyprotein (West Nile virus) (P06935 whole entry): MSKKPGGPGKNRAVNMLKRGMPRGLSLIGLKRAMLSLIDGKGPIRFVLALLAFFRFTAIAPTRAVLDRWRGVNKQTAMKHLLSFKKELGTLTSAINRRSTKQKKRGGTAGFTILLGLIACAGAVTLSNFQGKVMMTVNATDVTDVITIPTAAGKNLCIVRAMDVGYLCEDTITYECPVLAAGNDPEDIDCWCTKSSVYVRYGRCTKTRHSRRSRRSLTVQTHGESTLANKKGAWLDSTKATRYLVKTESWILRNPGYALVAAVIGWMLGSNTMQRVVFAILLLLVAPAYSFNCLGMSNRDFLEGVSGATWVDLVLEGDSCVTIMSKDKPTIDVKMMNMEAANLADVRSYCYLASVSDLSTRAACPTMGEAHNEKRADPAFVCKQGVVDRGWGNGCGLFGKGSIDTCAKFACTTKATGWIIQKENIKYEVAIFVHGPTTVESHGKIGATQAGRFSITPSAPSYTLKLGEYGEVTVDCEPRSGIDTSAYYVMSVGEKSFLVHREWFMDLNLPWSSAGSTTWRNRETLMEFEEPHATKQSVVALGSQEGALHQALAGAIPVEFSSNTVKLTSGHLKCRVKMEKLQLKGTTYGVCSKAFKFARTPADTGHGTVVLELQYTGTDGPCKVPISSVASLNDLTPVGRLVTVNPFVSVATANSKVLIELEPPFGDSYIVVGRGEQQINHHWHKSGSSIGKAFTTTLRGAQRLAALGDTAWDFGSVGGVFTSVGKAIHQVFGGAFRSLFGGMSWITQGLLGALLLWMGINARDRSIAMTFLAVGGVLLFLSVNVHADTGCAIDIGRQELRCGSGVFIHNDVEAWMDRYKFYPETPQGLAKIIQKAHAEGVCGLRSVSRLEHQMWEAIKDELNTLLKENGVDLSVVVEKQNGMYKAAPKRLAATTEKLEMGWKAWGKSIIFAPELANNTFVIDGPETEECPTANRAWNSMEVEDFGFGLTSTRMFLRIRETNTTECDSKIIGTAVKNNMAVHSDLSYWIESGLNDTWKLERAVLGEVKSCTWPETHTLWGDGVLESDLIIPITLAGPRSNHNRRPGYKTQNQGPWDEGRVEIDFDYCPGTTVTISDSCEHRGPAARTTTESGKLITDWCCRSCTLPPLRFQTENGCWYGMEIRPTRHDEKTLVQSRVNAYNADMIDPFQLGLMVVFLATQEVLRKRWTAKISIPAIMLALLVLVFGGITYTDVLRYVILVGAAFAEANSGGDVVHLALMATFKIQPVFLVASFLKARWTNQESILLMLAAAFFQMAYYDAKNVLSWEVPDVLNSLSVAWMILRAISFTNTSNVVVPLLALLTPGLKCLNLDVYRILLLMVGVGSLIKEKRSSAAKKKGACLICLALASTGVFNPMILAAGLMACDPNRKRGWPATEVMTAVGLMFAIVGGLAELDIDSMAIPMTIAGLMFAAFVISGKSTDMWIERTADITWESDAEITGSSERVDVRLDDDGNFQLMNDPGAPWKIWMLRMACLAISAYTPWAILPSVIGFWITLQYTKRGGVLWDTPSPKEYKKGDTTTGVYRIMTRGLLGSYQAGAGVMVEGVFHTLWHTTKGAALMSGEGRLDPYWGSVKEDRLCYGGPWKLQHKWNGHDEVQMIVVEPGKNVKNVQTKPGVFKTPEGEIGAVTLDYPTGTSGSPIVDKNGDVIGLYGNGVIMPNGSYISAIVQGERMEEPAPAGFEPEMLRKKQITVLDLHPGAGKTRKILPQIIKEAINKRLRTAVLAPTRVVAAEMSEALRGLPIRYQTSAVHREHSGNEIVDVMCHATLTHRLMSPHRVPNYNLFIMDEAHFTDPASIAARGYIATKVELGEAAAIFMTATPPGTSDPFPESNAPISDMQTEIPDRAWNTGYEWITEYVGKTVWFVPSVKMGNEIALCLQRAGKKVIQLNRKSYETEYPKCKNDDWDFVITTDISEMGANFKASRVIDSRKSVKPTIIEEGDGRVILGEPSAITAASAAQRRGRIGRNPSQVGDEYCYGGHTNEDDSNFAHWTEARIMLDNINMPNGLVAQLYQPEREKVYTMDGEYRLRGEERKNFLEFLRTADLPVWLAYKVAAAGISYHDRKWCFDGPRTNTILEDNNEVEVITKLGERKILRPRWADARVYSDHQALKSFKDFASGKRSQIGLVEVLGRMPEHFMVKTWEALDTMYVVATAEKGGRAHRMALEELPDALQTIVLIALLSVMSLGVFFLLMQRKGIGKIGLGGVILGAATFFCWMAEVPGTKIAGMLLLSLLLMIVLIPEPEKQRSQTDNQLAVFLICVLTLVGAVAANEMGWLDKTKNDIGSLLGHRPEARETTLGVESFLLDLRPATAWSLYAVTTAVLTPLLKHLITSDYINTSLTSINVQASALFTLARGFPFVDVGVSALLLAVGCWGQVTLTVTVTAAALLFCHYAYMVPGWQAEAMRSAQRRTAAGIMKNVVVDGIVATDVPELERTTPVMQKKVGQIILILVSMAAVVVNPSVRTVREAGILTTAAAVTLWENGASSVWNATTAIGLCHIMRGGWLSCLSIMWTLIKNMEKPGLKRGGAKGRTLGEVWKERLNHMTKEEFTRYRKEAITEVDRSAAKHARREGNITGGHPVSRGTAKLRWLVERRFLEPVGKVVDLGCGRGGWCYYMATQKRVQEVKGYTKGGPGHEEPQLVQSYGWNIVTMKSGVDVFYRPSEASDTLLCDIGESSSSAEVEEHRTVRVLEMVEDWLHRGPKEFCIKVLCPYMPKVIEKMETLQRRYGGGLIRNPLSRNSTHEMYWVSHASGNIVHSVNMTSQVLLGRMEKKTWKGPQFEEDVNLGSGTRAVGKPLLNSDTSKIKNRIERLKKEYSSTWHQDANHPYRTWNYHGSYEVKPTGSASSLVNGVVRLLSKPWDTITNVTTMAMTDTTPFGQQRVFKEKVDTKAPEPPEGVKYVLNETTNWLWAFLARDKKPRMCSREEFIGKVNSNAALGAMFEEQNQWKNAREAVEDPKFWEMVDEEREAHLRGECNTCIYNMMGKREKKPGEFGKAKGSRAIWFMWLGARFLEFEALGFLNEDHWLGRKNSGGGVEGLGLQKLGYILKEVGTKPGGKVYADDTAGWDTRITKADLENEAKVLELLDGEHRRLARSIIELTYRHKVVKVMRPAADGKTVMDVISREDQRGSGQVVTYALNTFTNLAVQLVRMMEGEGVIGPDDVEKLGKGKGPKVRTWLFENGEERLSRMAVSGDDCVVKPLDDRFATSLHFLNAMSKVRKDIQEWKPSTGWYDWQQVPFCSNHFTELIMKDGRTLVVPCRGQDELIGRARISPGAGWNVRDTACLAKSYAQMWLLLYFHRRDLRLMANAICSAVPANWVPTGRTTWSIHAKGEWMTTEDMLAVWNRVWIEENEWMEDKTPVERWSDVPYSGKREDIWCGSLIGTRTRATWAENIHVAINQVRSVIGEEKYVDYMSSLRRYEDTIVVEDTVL

Escherichia coli [4] = assay: Inhibition of wild-type Escherichia coli MurE compound preincubated for 10 mins before substrate addition at 25 uM measured after 15 mins by LC-MS method; method in brief: as §1
[5] = molecular target: Methionine aminopeptidase 1 (Homo sapiens) (UniProt P53582); assay: Inhibition of human MetAP at 25 uM after 20 mins by HPLC analysis
Method in brief: (§2)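 Endpoint assay. Enzyme (50 nM) was preincubated with 25 μM compound for 20 min at 37 °C in 50 mM Tris pH 7.5, 100 mM NaCl, 100 μM CoCl2, 0.075% BSA. MGMM substrate (400 μM) was then added for 15 min (human MetAP-1) or 20 min (E. coli MetAP). Reactions were stopped with TFA. GMM product was quantified by RP-HPLC, UV 214 nm. Triplicate.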

Escherichia coli [6] = assay: Inhibition of wild-type Escherichia coli MurC compound preincubated for 10 mins before substrate addition at 25 uM measured after 15 mins by LC-MS method; method in brief: as §1
Escherichia coli [7] = assay: Inhibition of Escherichia coli MetAP at 25 uM after 20 mins by HPLC analysis; method in brief: as §2
Prothrombin (Bos taurus) = Prothrombin (Bos taurus) (UniProt P00735); assay: Inhibition of Bovine thrombin using Boc-Val-Pro-Arg-AMC as substrate compound preincubated at 25 uM for 15 mins by fluorescence assay
Method in brief: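 Bovine thrombin (final 10 nM) was preincubated 15 min with 25 μM compound in 50 mM Tris-HCl pH 7.5, 150 mM NaCl, 0.05% Tween 20. The reaction was started with Boc-Val-Pro-Arg-AMC (50 μM final). Fluorescence (ex 355/em 460 nm) was monitored continuously for 10 min; activity taken as slope (RFU/s). Triplicate.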

Escherichia coli [8] = assay: Inhibition of wild-type Escherichia coli MurA compound preincubated for 10 mins before substrate addition at 25 uM measured after 15 mins by LC-MS method
Escherichia coli [9] = assay: Inhibition of wild-type Escherichia coli MurF compound preincubated for 10 mins before substrate addition at 25 uM measured after 15 mins by LC-MS method; method in brief: as §1
[10] = GSH reactivity of the compound assessed as adducts formation by RP-HPLC analysis
Method in brief: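 Fresh aqueous glutathione (10 mM solution) was added to 50 mM Tris-maleate buffer, pH 7.5. The reaction was started with compound from 10 mM DMSO stock (final 250 μM). Mixtures were followed by reversed-phase HPLC on an ODS column with a gradient to 100% B; rate constants are given in l·mol⁻¹·s⁻¹.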

Escherichia coli [11] = assay: Inhibition of wild-type Escherichia coli MurB compound preincubated for 10 mins before substrate addition at 25 uM measured after 15 mins by LC-MS method; method in brief: as §1

inhibition (Escherichia coli [1]) [%] | inhibition [2] [%] | inhibition [3] [%] | inhibition (Escherichia coli [4]) [%] | inhibition [5] [%] | inhibition (Escherichia coli [6]) [%] | inhibition (Escherichia coli [7]) [%] | inhibition (Prothrombin (Bos taurus)) [%] | inhibition (Escherichia coli [8]) [%] | inhibition (Escherichia coli [9]) [%] | inhibition (Escherichia coli [11]) [%] | Structure (SMILES) | Activity [10] [L/mol/s]
< 15 | < 15 | < 15 | < 15 | < 15 | < 15 | < 15 | < 15 | < 15 | 15 | < 15 | C=CCNc1ccc(C)cc1 | < 0.1
< 17 | < 15 | < 15 | < 15 | < 15 | < 15 | < 15 | < 15 | < 15 | < 15 | < 15 | BrC1=NOC(c2ccccc2)C1 (centres undefined) | < 0.1
< 15 | < 15 | 16 | 15 | < 15 | < 15 | < 15 | < 15 | < 15 | < 15 | < 15 | COc1ccc(NC(=O)CC#N)cc1 | < 0.1
< 15 | < 15 | < 15 | 17 | < 15 | < 15 | < 15 | < 15 | < 15 | < 15 | < 15 | C[S+](C)CC(=O)NC1CCCC1 | –
< 15 | < 15 | < 15 | < 15 | < 15 | < 15 | < 15 | < 15 | 17 | < 15 | < 15 | COc1ccc(NC(=O)n2ccnc2)cc1 | < 0.1
< 15 | < 15 | < 15 | < 15 | < 15 | < 15 | < 15 | < 15 | < 15 | < 15 | < 15 | N#CCC(=O)Nc1ccc(F)cc1 | < 0.1
< 15 | < 15 | < 15 | < 15 | < 15 | < 15 | < 15 | < 15 | < 15 | < 15 | 20 | C=CCNc1ccc(OC)cc1 | < 0.1
< 15 | < 15 | < 15 | < 15 | < 15 | < 15 | < 15 | < 15 | < 15 | < 15 | < 15 | CC(=O)Nc1ccc([N+](=O)[O-])cc1 | < 0.1
< 15 | < 15 | < 15 | < 15 | < 15 | < 15 | < 15 | < 15 | < 15 | < 15 | < 15 | C=CCNCc1ccccc1 | < 0.1
< 15 | < 15 | < 15 | < 15 | < 15 | < 15 | < 15 | < 15 | < 15 | < 15 | < 15 | Cc1ccc(NC(=O)n2ccnc2)cc1 | < 0.1
< 15 | < 15 | < 15 | < 15 | < 15 | < 15 | < 15 | < 15 | < 15 | < 15 | < 15 | C[S+](C)CC(=O)NCc1ccccc1 | –
< 15 | < 15 | 22 | < 15 | < 15 | < 15 | < 15 | < 15 | < 15 | < 15 | < 15 | N#CCC(=O)NCCc1ccccc1 | < 0.1
< 15 | < 15 | < 15 | 15 | < 15 | < 15 | < 15 | < 15 | < 15 | < 15 | < 15 | C[S+](C)CC(=O)Nc1ccc(F)cc1 | –
< 15 | < 15 | < 15 | 20 | < 15 | 14 | < 15 | < 15 | < 15 | < 15 | < 15 | CNC(=O)C[S+](C)C | –
< 15 | < 15 | < 15 | < 15 | < 15 | < 15 | < 15 | < 15 | < 15 | < 15 | < 15 | Cc1ccc(NC(=O)CC#N)cc1 | < 0.1
18 | < 15 | < 15 | 17 | < 15 | < 15 | < 15 | < 15 | < 15 | < 15 | < 22 | CCCCC(N)C(=O)OC (centres undefined) | < 0.1
< 15 | < 15 | < 15 | < 15 | < 15 | < 15 | < 15 | < 15 | < 15 | < 15 | 20 | C=CCNc1ccc([N+](=O)[O-])cc1 | < 0.1
< 15 | < 15 | < 15 | < 15 | < 15 | < 15 | < 15 | < 15 | < 15 | < 15 | < 15 | C[S+](C)CC(=O)NCCc1ccccc1 | –
< 15 | < 15 | < 15 | < 15 | < 15 | < 15 | < 15 | < 15 | < 15 | < 15 | < 15 | CNC(=O)CC#N | < 0.1
< 15 | < 15 | < 15 | < 15 | < 15 | < 15 | < 15 | < 15 | < 15 | < 15 | < 15 | O=C(Nc1ccc([N+](=O)[O-])cc1)n1ccnc1 | < 0.1

Structure (SMILES) | inhibition (Escherichia coli [1]) [%] | inhibition [2] [%] | inhibition [3] [%] | inhibition (Escherichia coli [4]) [%] | inhibition [5] [%] | inhibition (Escherichia coli [6]) [%] | inhibition (Escherichia coli [7]) [%] | inhibition (Prothrombin (Bos taurus)) [%] | inhibition (Escherichia coli [8]) [%] | inhibition (Escherichia coli [9]) [%] | inhibition (Escherichia coli [11]) [%] | Activity [10] [L/mol/s]
C=CCNCCc1ccccc1 | < 15 | < 15 | < 15 | < 15 | < 15 | < 15 | < 15 | < 15 | < 15 | < 15 | < 15 | < 0.1
O=C(CCl)NCc1ccccc1 | < 15 | < 15 | < 15 | < 15 | < 15 | < 15 | < 15 | < 15 | < 15 | < 15 | < 15 | < 0.1
